Converted amounts (≈) assume the structure as drawn. One block for each compound: values may come before it.
Tests used:
HUVECs tube formation = test: Endothelial cell tube formation assay; format: cell-based, human
In short: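 HUVECs grown in ECM-2 were trypsinized and resuspended in basal medium with 0.1% BSA. 5 × 10^4 cells were seeded onto tube-formation matrix plates with test compound or suramin as positive control, for 4–6 h at 37°C, 5% CO2. After HBSS washes, tube junctions were counted at ×4 and expressed as percentage inhibition.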

[1] = tested on: microvessel outgrowth from rat aortic rings; test: Ex vivo rat aortic ring assay; conditions: 12.5 μg/mL, day 5, not significantly different from suramin
In short: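 Thoracic aortas from 10–12-week male Sprague Dawley rats were rinsed in HBSS with 2.5 µg/mL amphotericin B, cleaned and cut into 1 mm rings. Rings were embedded in fibrinogen (3 mg/mL)/thrombin gel in serum-free M199 with aprotinin, then fed M199 with 20% HIFCS and additives at 37°C, 5% CO2. Test compound ran 1.56–12.5 µg/mL, suramin positive, 1% DMSO negative. Day-5 sprouting area was measured (×4) in three experiments, six replicates each, as mean ± SD.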

HepG2 cells = test: MTT cell proliferation inhibition, HepG2; format: cell-based; conditions: Homo sapiens, HepG2, 72 h, read-out: IC50±SD
In short: (§1)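 HepG2 (passage 4–7), HUVEC and WRL68 cells (1 × 10^4) were exposed to test compound for 72 h, with 1% DMSO as negative control. Then 20 µL MTT (5 mg/mL in PBS) was added for 5 h at 37°C, 5% CO2. Absorbance was read at 570 nm against 630 nm reference, and viability expressed as percent of untreated cells. Triplicates were run and the experiment repeated three times.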

WRL68 cells = test: MTT cell proliferation inhibition, WRL68; format: cell-based; conditions: Homo sapiens, WRL68, 72 h, read-out: IC50±SD
In short: as §1

[2] = tested on: human umbilical vein endothelial cells (HUVEC); test: MTT cell proliferation inhibition, HUVEC; format: cell-based; conditions: 72 h
In short: as §1

[3] = tested on: chick chorioallantoic membrane neovascularization; test: Chorioallantoic membrane; format: in vivo, chicken; conditions: 24 h, 6.25 and 12.5 μg/mL (Figure 3 legend)
In short: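 On fertilized eggs incubated from day 5 at 37°C in constant humidity, 5 mL albumin was aspirated and the eggs laid horizontally to detach the CAM. Test compound in 1.2% agarose disks went onto the CAM through a shell window, with agarose-only disks as negative control. The window was taped and eggs incubated 24 h. Vessels were counted from dissecting-microscope photographs as mean count per CAM.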

HepG2 cells migration = test: Cell migration; format: cell-based, human; conditions: HepG2, 6.25, 12.5, 25 μg/mL, up to 96 h; untreated closed after 96 h
In short: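 Confluent HepG2 monolayers were scratched and exposed to 6.25, 12.5 or 25 µg/mL test compound, with images taken at 0, 12, 24, 30, 48, 54, 72, 78 and 96 h. Gap distances were measured by inverted microscopy (×20), using ten fields per treatment and at least 10 readings per field. Cell-free area gave percentage wound closure.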

[4] = tested on: angiogenesis-related proteins of HepG2 cells; test: Human cytokine; format: cell-based; conditions: HepG2, 6.25 μg/mL, cytokine array
In short: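 HepG2 cells were exposed to 6.25 µg/mL test compound. Samples with a biotinylated detection-antibody cocktail were bound to a membrane antibody array of angiogenesis proteins carrying duplicate spots. Detection used streptavidin-HRP chemiluminescence on X-ray film with densitometry. Values are fold change versus untreated cultures.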

[5] = tested on: VEGF, MMP-9 and NF-κB expression in HepG2 cells; test: Western blot analysis of VEGF, MMP-9 and NF-κB; format: cell-based, human; conditions: 6.25 μg/mL, P < 0.05
[6] = Homo sapiens, HUVEC, read-out: inhibition of endothelial tube formation

Compound: Cc1ccc(C(=O)Nc2ccc(S(=O)(=O)O)c3cc(S(=O)(=O)O)cc(S(=O)(=O)O)c23)cc1NC(=O)c1cccc(NC(=O)Nc2cccc(C(=O)Nc3cc(C(=O)Nc4ccc(S(=O)(=O)O)c5cc(S(=O)(=O)O)cc(S(=O)(=O)O)c45)ccc3C)c2)c1 [Suramin, reference compound]
inhibition at 100 µg/mL (HUVECs tube formation; [6]): 96%

IC50 (HepG2 cells): 6.2 ± 0.7 µg/mL (≈ 28.4 µM)
Compound: C/C1=C\CC(C)(C)/C=C/C(=O)/C(C)=C/CC1 [ZER, zerumbone]
inhibition of neovascularization [1]: almost complete inhibition | IC50 (WRL68 cells): 150 ± 0.4 µg/mL (≈ 687 µM) | IC50 ([2]; Homo sapiens, read-out: IC50±SD, HUVEC, MTT, 72 h): > 50 µg/mL | IC50±SD ([2]; MTT): 62.0 ± 1.3 µg/mL (≈ 284 µM) | effect on endothelial tube network (HUVECs tube formation; HUVECs, 3.125 μg/mL): reduced the intensity of network structures and caused the formation of incomplete and broken tubules | inhibition at 12.5 µg/mL (HUVECs tube formation; [6]): 89% | effect on CAM vasculature [3]: vascular regression | scratch wound closure (HepG2 cells migration): not scratch closure | MMP expression [4]: inhibited expression | VEGF expression [4]: inhibited expression | angiogenin expression [4]: inhibited expression | angiopoietin expression [4]: inhibited expression | endostatin expression [4]: increasing expression | thrombospondin expression [4]: increasing expression | Matrix metalloproteinase-9 (MMP-9) expression [5]: downregulation | NF-κB expression [5]: downregulation | VEGF expression [5]: downregulation

From paper PMC5822492 (Pharmacognosy Magazine, 2018)
